Source: PubChem BioAssay
Activity calls are given as the source filed them.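 Rule for the calls: active = current rise at least 3 SD above the untreated control mean in each of two repeat wells; inactive = the rest.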

The compounds below were run against Potassium voltage-gated channel subfamily KQT member 1 (Homo sapiens) (UniProt P51787) (assay: KCNQ1 activators by electrophysiology – IonWorks patch clamp, KCNQ1-CHO cells, orthogonal assay for KCNQ1 potentiator project, confirmation (AID 493184)). Conditions: automated patch clamp current, at 10 µM.
Summary of the method: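 assay system = KCNQ1-expressing CHO cells | medium = external bath solution at pH 7.4 | probe or stimulus = 2,000 ms depolarization, -90 to +40 mV | compound dosing = 10 µM final, single point | measured by = automated voltage clamp, amphotericin B perforated patch | measure = percent current increase versus pre-compound level | replication = duplicates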

Sequence of Potassium voltage-gated channel subfamily KQT member 1 (Homo sapiens) (P51787 whole entry, looked up): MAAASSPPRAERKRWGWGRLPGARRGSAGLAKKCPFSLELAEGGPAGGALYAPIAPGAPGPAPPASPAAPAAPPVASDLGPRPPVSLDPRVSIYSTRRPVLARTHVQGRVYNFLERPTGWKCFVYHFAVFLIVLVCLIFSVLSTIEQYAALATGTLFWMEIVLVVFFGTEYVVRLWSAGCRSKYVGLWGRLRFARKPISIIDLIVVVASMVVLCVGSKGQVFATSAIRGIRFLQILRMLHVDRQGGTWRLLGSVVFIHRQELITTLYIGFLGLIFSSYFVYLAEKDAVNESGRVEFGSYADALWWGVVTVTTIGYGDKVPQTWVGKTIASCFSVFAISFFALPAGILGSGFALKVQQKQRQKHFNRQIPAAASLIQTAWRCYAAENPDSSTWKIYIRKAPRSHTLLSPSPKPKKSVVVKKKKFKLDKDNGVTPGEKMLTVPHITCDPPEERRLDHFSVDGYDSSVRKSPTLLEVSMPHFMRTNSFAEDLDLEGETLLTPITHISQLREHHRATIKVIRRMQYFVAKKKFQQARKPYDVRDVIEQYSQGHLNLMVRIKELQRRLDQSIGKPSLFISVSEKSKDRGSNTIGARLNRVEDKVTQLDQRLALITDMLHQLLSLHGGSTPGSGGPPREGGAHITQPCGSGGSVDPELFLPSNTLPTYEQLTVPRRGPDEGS

outcome, inactive:
CCCn1c(=S)[nH]c2ccccc2c1=O
O=C1OC(c2ccc(F)cc2)=N/C1=C\c1ccc(Br)o1
CCN(Cc1cc2cc(OC)ccc2[nH]c1=O)C(=O)c1ccncc1
COc1ccc(CN(C)C(=O)c2ccc3ccccc3n2)cc1F
Cc1nn(CCc2nn[nH]n2)c2nc(-c3ccc(C4CCCCC4)cc3)cc(C(F)(F)F)c12
CS(=O)(=O)N1CCC(C(=O)Nc2ccc(OCc3ccccc3)cc2)CC1
Cc1ccc(Oc2ccc(NC(=O)Cn3ccsc3=N)cc2)cc1
N#C/C(=C\c1ccc(-c2ccccc2[N+](=O)[O-])o1)C(=O)Nc1nc(-c2cccs2)cs1
COc1ccc(NC(=S)NC(=O)c2ccccc2Cl)cc1
S=c1[nH]cnc2scc(-c3ccccc3)c12
CC(C)n1cc(NC(=O)c2cc(-c3ccccc3)on2)cn1
COc1ccc(-c2cc3nc(C)c(CCC(=O)NC(C)CCc4ccco4)c(C)n3n2)c(OC)c1 (stereo not given)
Oc1oc(-c2cccc3ccccc23)nc1/C=N/c1nccs1
COC(=O)C1C(c2ccc(OC)c(OC)c2)NC(c2ccc(OC)c(OC)c2)C(C(=O)OC)S1(=O)=O (stereo not given)
COc1ccc(C)cc1NC(=O)C(=O)NNC(=O)c1ccco1
CN(C)S(=O)(=O)c1ccc(Cl)c(NC(=O)CN2CCCCCC2)c1
CCCN(CCC)C(=S)NC(=O)c1ccc(-c2ccccc2)cc1
Cc1nnc(SCC(=O)N(Cc2ccccc2)C(C)C)n1-c1ccccc1
CCCCCCCCCCCCN1[C@@H](CC(=O)O)c2cc(F)ccc2S1(=O)=O
CC1CCN(c2ncnc3ccccc23)CC1
O=c1ccc(N=Nc2ccccc2)ccc1O
CC1CCN(C(=S)NC(=O)c2cccc([N+](=O)[O-])c2)CC1
CSC(C(=O)c1cc2ccccc2o1)c1ccccc1 (stereo not given)
CCc1ccc(-c2c(C)sc(NC(C)=O)c2C(N)=O)cc1
COC(=O)C1CCCN1C(=O)COc1ccc(Br)cc1Cl (stereo not given)
CC1=C(C)/C(=N\OS(=O)(=O)c2ccccc2)C=CC1=O
O=C(NC(=S)Nc1ccccc1N1CCOCC1)c1sc2ccccc2c1Cl
COC(=O)c1sc(NC(=S)NC(=O)c2ccccc2F)nc1C
CN(C)c1ccc(C(=O)Nc2nnc(C3=COCCO3)o2)cc1
CNC(=O)c1cc(-c2ccc(Cl)cc2)n(-c2ccccc2)n1
NC(N)=N/N=C/c1ccccc1OC(F)F
Cc1ccc(C(=O)NCCC(=O)NCc2cc(=O)n(C)c(=O)n2C)cc1
O=C(CN(c1ccc(Cl)cc1)S(=O)(=O)c1ccc(Cl)c([N+](=O)[O-])c1)NCCc1ccc(F)cc1
COc1ccc(-n2cc(-c3ccccc3)c3c(=S)nc[nH]c32)cc1
O=C(NC(=S)Nc1nc2ccc(F)cc2s1)c1ccco1
Cc1ccc(NC(=O)CCS(=O)(=O)c2cccc3nonc23)c(Br)c1
O=c1c2cc(Cl)ccc2nc(-c2ccc([N+](=O)[O-])cc2)n1O
CC(=O)N[C@H]1[C@H](OC2CCCCC2)O[C@H](COC(C)=O)[C@@H](OC(C)=O)[C@@H]1OC(C)=O
O=C(NNc1nc2c(F)cccc2s1)c1cc(=O)c2ccccc2o1
CSc1ccccc1C(=O)NC1CCCc2ccccc21 (stereo not given)
